In ChEMBL document CHEMBL3414521, “Discovery of the 2-phenyl-4,5,6,7-Tetrahydro-1H-indole as a novel anti-hepatitis C virus targeting scaffold” (Eur J Med Chem, 2015):
pEC50, pIC50: −log10 of the molar value. Calls of active or inactive are those of the source. The rule behind the calls is not given here.

Experiments:
[1] = Cytotoxicity against human Huh7.5 cells after 48 hrs by MTS assay; assay type: cell-based; conditions: huh-7, 48 h
Method in brief: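 Parental Huh7.5 cells grown in DMEM with 10% FCS without G418, 37 °C, 5% CO2; treated at 6–8 doses for 48 h. Viability by MTS bioreduction to formazan; CC50 as concentration halving MTS conversion relative to DMSO controls, mean ± SD of three independent experiments.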

Hepatitis C virus [2] = assay: Antiviral activity against HCV genotype 1b infected in HuH7/Rep-Feo1b cells at 50 uM by firefly luciferase reporter gene assay; assay type: functional, Hepacivirus hominis; conditions: Huh-7
Method in brief: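 Replicon reporter cells (gt 1b in Huh7/Rep-Feo1b, firefly luciferase; gt 2a in Huh7.5-FGR-JC1-Rluc2A, Renilla luciferase) kept in DMEM with 10% FCS and 0.5 mg/mL G418, 37 °C, 5% CO2. About 1×10^4 cells per well were treated at 50 μM for 48 h in 1.0% DMSO. Luciferase signal was read relative to DMSO-treated cells as % inhibition.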

Hepatitis C virus [3] = assay: Antiviral activity against HCV genotype 1b infected in HuH7/Rep-Feo1b cells by firefly luciferase reporter gene assay; assay type: functional, cell-based, Hepacivirus hominis; conditions: Huh-7
Method in brief: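 Huh7 cells carrying autonomously replicating gt 1b replicon with firefly luciferase reporter; ~1×10^4 cells/well treated 48 h, 1.0% DMSO final. Primary screen at 50 μM; actives titrated over 8–12 quarter-log dilutions. Luciferase signal relative to DMSO-treated controls; EC50 from dose-response curves, mean ± SD of three independent experiments.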

[4] = Selectivity index, ratio of CC50 for human Huh7.5 cells to EC50 for HCV genotype 1b infected in HuH7/Rep-Feo1b cells; set-up: species or system Huh-7
Hepatitis C virus [5] = assay: Antiviral activity against HCV genotype 2a infected in HuH7.5-FGR-JC1_Rluc2A cells at 50 uM by […] luciferase reporter gene assay; assay type: functional, Hepacivirus hominis
Hepatitis C virus [6] = assay: Antiviral activity against HCV genotype 2a infected in HuH7.5-FGR-JC1_Rluc2A cells by […]; assay type: functional, Hepacivirus hominis
[7] = Selectivity index, ratio of CC50 for human Huh7.5 cells to EC50 for HCV genotype 2a infected in HuH7.5-FGR-JC1_Rluc2A cells; set-up: species or system Huh-7
Hepatitis C virus [8] = assay: Antiviral activity against HCV genotype 1b infected in human MH14 cells assessed as inhibition of replication after 48 hrs by RT-PCR analysis; assay type: functional; conditions: Hepacivirus hominis
Method in brief: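 Stable gt 1b subgenomic replicon cells (MH-14), reporter-free, exposed to compound; total RNA isolated by spin-column kit, quantified spectrophotometrically, and HCV RNA measured by quantitative RT-PCR.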

Hepacivirus hominis = assay: Inhibition of recombinant HCV hexa histidine-tagged NS5B Cdelta21 RNA dependent RNA polymerase expressed in Escherichia coli at 50 uM after 60 mins by liquid scintillation counting analysis
[9] = tested on: Hepatitis C virus (isolate Con1); assay: Inhibition of HCV Con1 genotype 1b C-terminal His-tagged NS3 helicase lacking N-terminal protease using fluorescent DNA as substrate at 500 uM
Method in brief: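 Molecular beacon unwinding assay: 12.5 nM NS3h, 5 nM fluorescent DNA substrate, 1 mM ATP, 25 mM MOPS pH 6.5, 1.25 mM MgCl2, 5% DMSO, 5 µg/ml BSA, 0.01% Tween20, 0.05 mM DTT; compounds up to 500 μM.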

[10] = Inhibition of HCV Con1 genotype 1b C-terminal His-tagged NS3 helicase lacking N-terminal protease using ATP/RNA as substrate after 15 mins by malachite green-based assy; set-up: species or system Hepatitis C virus (isolate Con1)
Method in brief: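 NS3h (con1 gt 1b, C-terminal His-tag, protease-deleted) at 4 nM with 1 μM polyU RNA (nucleotide), 25 mM MOPS pH 6.5, 1.25 mM MgCl2, 1 mM ATP, 33 µg/ml BSA, 0.07% Tween 20, 0.3 mM DTT, 10% DMSO; started with ATP, 15 min, 37 °C. Phosphate by malachite green, A630. Two-fold series 0.5 mM–0.78 µM, duplicate; variable-slope fit, mean ± SD.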

[11] = tested on: Internal ribosome entry site (IRES); assay: Effect on HCV IRES-mediated translation infected in human Huh 7.5 cells by dual-glo luciferase assay; assay type: cell-based; conditions: Hepacivirus hominis
[12] = molecular target: T1, Prostaglandin G/H synthase 2 (Homo sapiens, UniProt P35354); assay: Effect on cyclooxygenase-2 (unknown origin)-mediated HCV replication in human MH14 cells transfected with pCOX-2-Fluc by luciferase reporter gene assay; assay type: ADME, cell-based
T1 sequence (P35354 whole entry): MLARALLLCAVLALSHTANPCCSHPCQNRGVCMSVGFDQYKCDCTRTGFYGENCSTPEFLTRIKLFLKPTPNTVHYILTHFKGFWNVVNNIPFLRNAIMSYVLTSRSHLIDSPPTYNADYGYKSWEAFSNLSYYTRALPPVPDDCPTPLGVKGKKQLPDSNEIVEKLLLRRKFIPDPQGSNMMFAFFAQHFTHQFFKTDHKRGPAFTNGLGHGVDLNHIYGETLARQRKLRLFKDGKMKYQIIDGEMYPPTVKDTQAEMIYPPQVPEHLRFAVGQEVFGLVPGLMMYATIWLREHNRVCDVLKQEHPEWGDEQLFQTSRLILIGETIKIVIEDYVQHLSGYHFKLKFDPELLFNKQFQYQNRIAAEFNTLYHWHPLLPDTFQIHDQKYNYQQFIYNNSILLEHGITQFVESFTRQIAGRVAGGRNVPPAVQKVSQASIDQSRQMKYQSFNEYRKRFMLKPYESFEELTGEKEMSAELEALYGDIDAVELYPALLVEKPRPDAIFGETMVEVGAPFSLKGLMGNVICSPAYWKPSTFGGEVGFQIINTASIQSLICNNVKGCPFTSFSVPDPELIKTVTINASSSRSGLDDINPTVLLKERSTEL
Method in brief: (§1)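 MH-14 replicon cells transfected with 300 ng of the reporter plasmid (pCOX-2-FLuc, pHO-1-Luc, pISRE-Luc or p3xARE-Luc); 16 h later treated with compound at 5, 10 and 25 μM or DMSO for 48 h. Firefly luciferase read, normalized to Renilla luciferase for transfection efficiency.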

Heme oxygenase 1 = molecular target: T2, Heme oxygenase 1 (Homo sapiens, UniProt P09601); assay: Effect on heme oxygenase-1 (unknown origin)-mediated HCV replication in human MH14 cells transfected with pHO-1-Luc by luciferase reporter gene assay; assay type: ADME, cell-based; method in brief: as §1
T2 sequence (P09601 whole entry): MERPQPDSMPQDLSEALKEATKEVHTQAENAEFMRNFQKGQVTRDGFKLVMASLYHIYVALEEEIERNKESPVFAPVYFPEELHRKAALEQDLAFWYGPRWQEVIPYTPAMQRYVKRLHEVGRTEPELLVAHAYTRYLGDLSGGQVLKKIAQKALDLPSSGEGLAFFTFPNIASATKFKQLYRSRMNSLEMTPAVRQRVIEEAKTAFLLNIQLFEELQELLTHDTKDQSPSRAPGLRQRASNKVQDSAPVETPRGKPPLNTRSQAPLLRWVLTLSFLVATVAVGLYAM

[13] = Effect on interferon-stimulated response element (unknown origin)-mediated HCV replication in human MH14 cells transfected with pISRE-Luc by luciferase reporter gene assay; assay type: ADME, cell-based; method in brief: as §1
[14] = Effect on anti-oxidant response element (unknown origin)-mediated HCV replication in human MH14 cells transfected with p3xARE-Luc by luciferase reporter gene assay; assay type: ADME, cell-based; method in brief: as §1

Row | Structure (SMILES) | CC50 [1] | inhibition at 50 µM (Hepatitis C virus [2]) | pEC50 (Hepatitis C virus [3]) | Ratio CC50/EC50 [4] | inhibition at 50 µM (Hepatitis C virus [5]) | pEC50 (Hepatitis C virus [6]) | Ratio CC50/EC50 [7] | inhibition (Hepatitis C virus [8]) | inhibition (Hepacivirus hominis) | inhibition [9] | pIC50 [10] | inhibition [11] | inhibition (INH) [12] | inhibition (INH) (Heme oxygenase 1) | inhibition (INH) [13] | inhibition (INH) [14]
1 | c1ccc(Cn2c(-c3ccccc3)cc3c2CCCC3)cc1 | 80.8 µM | 95% | 5.10 | 10 | 99% | 5.59 | 32 | Dose-dependent effect | inactive | inactive | < 3.00 | inactive | Not Active | Not Active | Not Active | Not Active
2 | COc1ccc(-c2cc3c(n2Cc2ccccc2)CCCC3)cc1 | 137 µM | 99% | 4.93 | 12 | 96% | 5.31 | 28 |  | inactive | inactive | < 3.00 |  |  |  |  | 
3 | Fc1ccc(-n2c(-c3ccccc3)cc3c2CCCC3)cc1 | > 200 µM | 71% | 4.53 | >7 | 66% | 4.91 | >16 |  | inactive | inactive | < 3.00 |  |  |  |  | 
